# Screens from PubChem BioAssay.
# Shown are actives, neighbours in structure and some others; about 5.8% of the full set was active somewhere.
# RBBP9 inhibitor: human RBBP9 inhibitors, primary screen, biochemical, fluorescence polarization, FP-Rh probe, HTS; Serine hydrolase RBBP9 (Homo sapiens), O75884; recombinant RBBP9; inhibition, % at 7.94 µM; 220,000 tested, 0.2% active; AID 1515, 2009;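 active = inhibition above the campaign mean of all tested compounds plus 3 SD, cut at about 14% in these data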;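 also: plate controls were DMSO wells with RBBP9 for no effect and wells lacking RBBP9 protein for full effect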
#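 Test system: recombinant human RBBP9. Quantity: 2.5 µM RBBP9 dispensing solution, before mixing. Detection: FP readout at 525/598 nm. Reagent: Serine-hydrolase probe FP-Rh, 375 nM pre-mixing. Measure: % inhibition. Control set: DMSO-treated enzyme wells and wells lacking RBBP9. Buffer or medium: Tris-NaCl-Pluronic buffer, pH 8.0. Times: preincubation 30 min plus labeling 45 min at 25 °C.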
# ROMK primary: ROMK potassium channel modulators, primary screen, cell-based, thallium flux, MLSMR library; ATP-sensitive inward rectifier potassium channel 1 (Homo sapiens), P48048; B-score at 10 µM; 130,000 tested, 2% active; Tet-inducible ROMK, thallium flux fluorescence; actives lie on both sides;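 active = signal ratio slope over the read window, or its plate-corrected B-score, at least 3 SD from the plate mean, either direction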;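 also: B-score of the F/F0 ratio slope over 7 to 12 s after thallium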
# KCC2 mod: KCC2 cotransporter modulators, thallium flux, primary screen, cell-based, HEK293 KCC2, FluoZin-2 fluorescence, MLSMR; KCC2 cells, thallium flux FluoZin-2 fluorescence; B-score of Tl+ flux slope (higher = more flux/activation; lower = inhibition) at 10 µM; 190,000 tested, 2.2% active; AID 1456, 2008;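 active = thallium flux slope and its plate-corrected score both differing from the plate sample mean at a set confidence after two filtering rounds, in either direction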;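 also: slope of fluorescence scaled to starting intensity during 10 to 20 s after thallium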
# 14-3-3 Bad inh: inhibitors of 14-3-3 zeta/Bad binding, primary screen, biochemical, TR-FRET, bovine 14-3-3 zeta. 14-3-3 protein zeta/delta (Bos taurus), P63103. TR-FRET 14-3-3zeta/Dy647-pBad peptide displacement, 1 h. inhibition, % at 21.7 µM. 220,000 tested, 0.71% active. AID 781, 2007;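 active = inhibition above about 70%, limit read from the data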;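 also: 0% = full 14-3-3 plus peptide FRET controls and 100% = background without 14-3-3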
# NCF1 inh: p47phox/p22phox peptide binding inhibitors, primary screen, biochemical, uHTS, NADPH oxidase regulatory subunit; Neutrophil cytosol factor 1 (Homo sapiens), P14598; fluorescence polarization, 2 h; inhibition, % at 24.7 µM; 220,000 tested, 0.53% active;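 active = inhibition above about 30%, limit read from the data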;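 also: 0% = p47phox with labelled peptide and 100% = labelled peptide alone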
# WT yeast gro inh: growth inhibition of WT strain, primary screen, mitochondrial fusion inhibitor project, WT and mutant strains, chemical genetic; mitochondrial fusion phenotypic screen; inhibition, % at 10 µM; 190,000 tested, 2.1% active; AID 1362, 2008; in the data active = inhibition above about 58%; tested in S. cerevisiae
# * hit, by the source's call; . = not tested or not shown; + = active, no number; [ ] = remark or other dose.
SMILES,RBBP9 inhibitor,ROMK primary,KCC2 mod,14-3-3 Bad inh,NCF1 inh,WT yeast gro inh
COc1ccc(S(=O)(=O)N2c3ccccc3OCC2C(C)(C)C)cc1 (centres undefined),-3,0.53,-0.0087,2,-4,77*
Clc1ccc(-c2nnc(NCc3ccccc3)c3ccccc23)cc1,-5,.,1.1,-1,-6,73*
CCOC(=O)c1cnc2c(C)cccc2c1NCc1ccco1,-5,-1.3,0.25,-2,15,18
CCS(=O)(=O)N1CCN(c2ccc([N+](=O)[O-])c(NC(C)c3ccccc3)c2)CC1 (centres undefined),-1,.,-0.66,-2,-14,48
O=C(/C=C/c1ccco1)Nc1scc(-c2ccccc2)c1C(=O)O,-3,.,.,24,-31,.
COc1ccc(OCC(=O)Nc2ccc(NC(=O)c3cccs3)c(OC)c2)cc1,-1,-0.85,-0.87,-3,-4,-6
COc1ccc(C(CCNC(C)c2ccccc2)C(C)C)cc1 (centres undefined),-8,.,-0.89,-4,42*,.
O=C(Cn1nnc(-c2ccccc2NC(=O)c2ccccc2F)n1)NC1CCCC1,-7,0.4,.,-10,3,-7
CCC(=O)OCCNc1cc(Sc2nc3ccccc3[nH]2)c2nonc2c1[N+](=O)[O-],-5,.,0.3,-5,-6,8
CC(=O)Nc1ccc(-n2nnnc2SCC(=O)Nc2cccc(NC(=O)c3ccco3)c2)cc1,-10,.,0.36,12,-28,.
COc1cc(/C=C2\SC(=S)N(C(C(=O)O)c3ccccc3)C2=O)ccc1O (centres undefined),-105,.,-0.45,7,-212,.
O=C(Nc1ccccc1)Nc1ccc(C(=O)N2CCCC2)cc1,0,0.14,-1.4,-6,-1,62*
COC(=O)c1cn(NC(=O)c2ccc([N+](=O)[O-])cc2Cl)c(=O)c2ccccc12,-3,0.18,0.003,4,2,5
O=C1C2C3C=CC(C3)C2C(=O)N1CCCO (centres undefined),1,.,.,-1,-14,-9
CC(C)n1c(-c2ccc(C(C)(C)C)cc2)n[nH]c1=S,-8,.,37*,-8,-12,10
Cc1ccc(-n2ncc3c(SCc4ccccc4)ncnc32)cc1,-2,0.2,22*,-1,-16,52
CN(c1nc(-c2ccc(Br)cc2)cs1)C1CCS(=O)(=O)C1 (centres undefined),-6,-0.22,-0.12,-5,-2,29
CCCCc1ccc(NC(=S)NCc2ccccc2OC)cc1,-2,-0.54,0.41,-5,-1,65*
CCCCOc1ccc(C(=O)NCc2ccccn2)cc1,-3,0.46,-0.41,-6,38*,7
Oc1[nH]c2ccccc2c1C1=NCCCCC1,2,-0.041,1.4,-5,-5,17
Cc1ccc(S(=O)(=O)Nc2csc(C)c2C(=O)O)cc1,-1,.,0.48,73*,-20,.
Fc1ccc(C(c2ccc(F)cc2)N2CCN(C/C=C/c3ccccc3)CC2)cc1,-3,.,1.2,27,0,82*
COc1ccc(CN2C(=O)c3cccnc3C2Nc2cc(Cl)ccc2OC)cc1 (centres undefined),-3,0.036,-0.017,96*[fluorescence artefact?],-2,5
CC(C)(C)c1ccc(-c2nnc(SCCC#N)n2C2CCCC2)cc1,-2,.,-1.3,5,-4,66*
O=S(=O)(c1ccc2ncn(O)c2c1)N1CCOCC1,2,0.3,0.87,4,-7,7
SMILES,RBBP9 inhibitor,ROMK primary,KCC2 mod,14-3-3 Bad inh,NCF1 inh,WT yeast gro inh
CSc1ccc(N/N=C(/C#N)S(=O)(=O)C(C)(C)C)cc1,-11,-3.2*,-4.6*,-10,3,-23
COCCn1c(=NC(=O)c2cccs2)sc2cc(NC(C)=O)ccc21,-1,.,0.39,9,-9,-7
Cc1noc(C)c1C(=O)N1CCCc2ccccc21,-11,.,0.51,2,53*,-1
Clc1ccc(SCCn2cncn2)cc1,-6,-1.4,.,73*,-6,-1
Cc1c(Br)c([N+](=O)[O-])nn1CC(=O)NCCc1c[nH]c2ccccc12,-2,-0.7,-2.9,0,2,2
CN1C/C(=C/c2cccnc2)C(=O)/C(=C/c2cccnc2)C1,-3,-3.5*,-0.11,1,-8,-1
COc1cc(NC(=O)c2ccc(Cl)cc2Cl)ccc1NC(=O)c1cccs1,-5,.,.,2,-9,.
O=C(NC(=S)N1CCN(c2nc(-c3ccccc3)cs2)CC1)c1cncc(Br)c1,-8,4.8*,70*,-41,-14,53
CCC(C)(C)NC(=O)C(c1ccc(C)cc1)N(Cc1cccs1)C(=O)c1ccc2c(c1)OCCO2 (centres undefined),2,-1.9,-0.85,-4,-8,74*
CCNC(=S)NNC(=O)c1cc(Br)cs1,1,1.6,-0.39,-15,-11,-8
CCOC(=O)c1c(-c2ccc(OC)cc2)csc1/N=C/C1=C(O)CCCC1=O,-11,-0.37,-0.19,-8,-14,60*
COc1ccc(CN(C(=O)CSc2nnc(-c3ccccc3C)o2)c2ccc(F)cc2)cc1,-9,.,-0.84,2,0,15
Cc1nnn(-c2nonc2N)c1C(=O)NNC(=O)c1ccc(Cl)c(Cl)c1,-7,0.076,0.52,-8,-17,-30
CCOc1ccc(-n2c(SCC(=O)N3CCc4ccccc43)nnc2-c2c[nH]c3ccccc23)cc1,-10,0.13,1.6,93*,48*,14
COc1cccc(C(=O)NC(=S)Nc2ccc3oc(=O)ccc3c2)c1,-7,.,0.74,1,37*,-13
COC(=O)CSc1nc2sc3c(c2c(=O)[nH]1)CCC3,-6,.,0.099,-2,76*,.
COC(=O)C(C)N(C(=O)c1cccc(Cl)c1)c1c(C)cccc1C (centres undefined),-7,0.58,-0.66,2,0,13
COc1ccc(CNC(C)C(=O)Nc2ccc3ccccc3c2)cc1OC (centres undefined),9,0.56,-0.14,-9,0,-13
CCCn1c(SCC(=O)N2N=C3/C(=C/c4ccc(OC)cc4)CCCC3C2c2ccc(OC)cc2)n[nH]c1=O (centres undefined),-11,.,-0.023,-12,-24,34
O=S(=O)(c1ccccc1)N1CCN(Cc2cccc(Cl)c2)CC1,-5,.,-0.62,72*,-10,5
CC(=O)Nc1cc(N=Cc2ccc(O)cc2O)c(Cl)cc1Cl,-8,.,-0.92,-12,-8,-5
CCCc1nnc(NC(=O)c2cccnc2)s1,2,0.15,0.36,1,-11,.
